CHOP inh: blocks CHOP induction under ER stress; 220,000 tested, 3.8% active; CHO-K1 CHOP-promoter luciferase, tunicamycin-induced, 15-18 h; inhibition, % at 10 µM;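 active = compounds that reduced the stress-induced luciferase reporter signal by more than about 70% of percent inhibition, limit read from the data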;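 note: 0% = tunicamycin plus vehicle and 100% = wells without tunicamycin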
CHOP UPR activ: apoptotic UPR (CHOP) activation | CHO-CHOP luciferase reporter, luminescence; percent of tunicamycin response over DMSO baseline | activation, % at 10 µM | 330,000 tested, 0.34% active;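 active = at 10 µM dose, activation of 40% or more, normalized to positive control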;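 note: 100% = tunicamycin at 10 µg/mL and 0% = DMSO alone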
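Assay system: CHO cells with stable CHOP pathway luciferase reporter; Buffer or medium: F12 plus 10% serum; Times: 16-18 h cell attachment, then 6 h compound exposure, 37 °C; Signal: luciferase luminescence; Read-out basis: percent activation relative to tunicamycin control; Control set: tunicamycin high control, DMSO low control.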
NOD2-RIPK2 inh: NOD2-RIPK2 protein interaction inhibition; CHO BLA complementation NOD2-RIPK2, CCF4 ratio; 360,000 tested, 0.38% active; inhibition, % at 4.98 µM; O43353; in the data active = inhibition above about 21%;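 note: 0% = vehicle only and 100% = reference blocker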
TLR9-MyD88 inh: blocks human TLR9 binding to MyD88; AID 504734; inhibition, % at 4.98 µM; 340,000 tested, 0.21% active; CHO BLA complementation TLR9-MyD88, CCF4 FRET ratio;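 active = inhibition above the mean over all tested compounds plus 3 SD, cut at about 21% in these data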;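 note: 0% = DMSO only wells and 100% = clavulanate BLA inhibitor control wells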
TLR4-MyD88 BLA: TLR4-MyD88 interaction inhibition in cells; O00206+Q99836; HeLa CL3-4 TLR4/MyD88 BLA complementation, FRET ratio; inhibition, % at 8.4 µM; 200,000 tested, 0.18% active; in the data active = inhibition above about 25%;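 note: 0% = vehicle and 100% = reference inhibitor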
UPR XBP1 act: adaptive UPR (XBP1) activation; CHO-XBP1 luciferase reporter, IRE1-XBP1 UPR activation, luminescence; percent of tunicamycin response, DMSO as zero; activation, % at 20 µM; 330,000 tested, 0.33% active;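 active = versus positive control, 20 µM dose yields 30% or more activation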;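 note: 100% = tunicamycin at 10 µg/mL and 0% = DMSO only wells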
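Material – CHO cell line with stable XBP1 luciferase reporter · Buffer or medium – F12 plus 10% FBS · Compound – single point, 20 µM final compound, 1% DMSO · Schedule – 16-18 h cell attachment at 37 °C, then 6 h compound exposure · Signal – Steady-Glo luminescence read · Benchmarks – high control tunicamycin 10 µg/mL final, low control DMSO vehicle only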
TLR4-MyD88 conf: TLR4-MyD88 interaction inhibition confirmed | shares compounds with TLR4-MyD88 BLA | inhibition, % at 8.4 µM | AID 941 | HeLa CL3-4 BLA complementation, CCF4 FRET ratio | 350 tested, 50% active;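 active = mean inhibition across three repeat runs above about 25% carried over from the earlier screen, limit read from the data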;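 note: plate controls were DMSO only for no effect and clavulanic acid blocking BLA at full dose for full effect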
BLA inh HeLa: beta-lactamase inhibition flagged in TLR4-MyD88 counter-screen; HeLa BLA reporter, CCF4 FRET ratio; inhibition, % at 8.4 µM; 350 tested, 63% active; shares compounds with TLR4-MyD88 BLA;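 active = mean inhibition over three repeats above about 26% taken from the earlier screen, limit read from the data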;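 note: HeLa cells stably expressing beta-lactamase reporter as counterscreen for TLR4-MyD88 inhibitors; 0% = DMSO and 100% = clavulanic acid full inhibition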
CHOP inh conf: confirmation of CHOP induction inhibitors. shares compounds with CHOP inh. CHO-CHOP promoter luciferase reporter, tunicamycin-induced, luminescence. inhibition, % at 10 µM. 2,100 tested, 45% active;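 active = mean of three repeat readings of reporter signal inhibition above a set limit, cut at about 70% in these data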;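 note: 0% = tunicamycin plus vehicle and 100% = wells lacking tunicamycin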
TLR9-MyD88 cf: confirmation of human TLR9-MyD88 binding inhibitors; shares compounds with TLR9-MyD88 inh; CHO TLR9/MyD88 BLA complementation, CCF4 FRET ratio; inhibition, % at 4.98 µM; 680 tested, 51% active; AID 540250;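 active = mean inhibition across three repeats above about 21% taken from the earlier screen, limit read from the data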;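 note: blue over green emission ratio reports constitutive TLR9 MyD88 association via BLA complementation; 0% = DMSO vehicle wells and 100% = clavulanate BLA inhibitor wells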
BLA counter-1: counter-screen for TLR9-MyD88 inhibitors: non-selective beta-lactamase inhibitors. shares compounds with TLR9-MyD88 inh. CHO-BLA cells, CCF4 FRET ratio, BLA reporter. inhibition, % at 4.98 µM. 680 tested, 7% active. AID 540251;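 active = mean inhibition above a 50% cutoff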;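 note: counterscreen of TLR9-MyD88 hits on CMV-driven BLA in CHO-K1 cells; 0% = DMSO alone and 100% = clavulanate blocking BLA; higher means less blue over green ratio so more BLA blockade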
TLR9 CHO tox: CHO cell toxicity counter-screen for TLR9-MyD88 inhibitors; TLR9-MyD88 CHO cells cytotoxicity, luminescence; inhibition, % at 4.98 µM; shares compounds with TLR9-MyD88 inh; 680 tested, 39% active; in the data active = inhibition above about 11%
NOD2 RIPK2 conf: confirmation of human NOD2-RIPK2 interaction inhibitors; inhibition, % at 4.98 µM; 1,200 tested, 70% active; CHO cells, NOD2-RIPK2 BLA complementation, CCF4 FRET; AID 624370; shares compounds with NOD2-RIPK2 inh;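 active = mean inhibition across replicates above a set limit taken from the earlier primary screen, cut at about 21% in these data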;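 note: 0% = DMSO-only wells and the high end = clavulanate BLA-blocked wells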
BLA counter-2: NOD2-RIPK2 counterscreen BLA reporter activity | inhibition, % at 4.98 µM | AID 624371 | shares compounds with NOD2-RIPK2 inh | CHO BLA reporter, CCF4 FRET ratio | 1,200 tested, 57% active;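 active = mean inhibition above the low-control mean inhibition plus three low-control SD, cut at about 11% in these data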;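 note: 0% = DMSO only wells and 100% = clavulanate high control wells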
* = called active by the depositor; · = no result given. This is one part of a sample in which hits are shown more often than they occur.

SMILES	CHOP inh	CHOP UPR activ	NOD2-RIPK2 inh	TLR9-MyD88 inh	TLR4-MyD88 BLA	UPR XBP1 act	TLR4-MyD88 conf	BLA inh HeLa	TLR9-MyD88 cf	BLA counter-1	TLR9 CHO tox	NOD2 RIPK2 conf	BLA counter-2	others
c1ccc(-c2csc(NC3CCCCC3)n2)cc1	·	8	-7	0	·	-1	·	·	·	·	·	·	·
Cc1ccc2nc(/C(C#N)=C\c3ccc([N+](=O)[O-])o3)[nH]c2c1	-15	-8	27*	24*	84*	-9	83*	96*	57*	70*	75*	86*	70*
COc1cc2c3nnc(-c4ccc(F)cc4)c-3cn(Cc3cccc(C)c3)c2cc1OC	40	11	55*	41*	44*	10	14	60*	26*	44	-2	73*	75*
COc1ccc(N2C(=O)C3CC(C)=C(C)CC3C2=O)c(OC)c1 (configuration not stated)	-11	-2	-4	-4	3	4	·	·	·	·	·	·	·
CCCCNC(=O)COC(=O)c1c2c(nc3ccccc13)/C(=C/c1cccs1)CC2	47	·	52*	48*	56*	·	50*	83*	43*	46	6	67*	77*
CCCNC(=O)C1(C)CCCN(C(=O)c2cccc(Cl)c2)C1 (configuration not stated)	·	·	1	·	·	·	·	·	·	·	·	·	·
COC(=O)CC/C(O)=C1\C(=O)CC(C)(C)CC1=NCc1nc2ccccc2[nH]1	7	0	7	-8	-6	2	·	·	·	·	·	·	·
N#Cc1ccc(/C=C\c2nccc3c2[nH]c2ccccc23)cc1	78*	-1	26*	21*	33*	-2	18	54*	18	36	13*	37*	56*
O=Cc1s/c(=N\S(=O)(=O)c2ccccc2)n(CCCCl)c1Cl	107*	·	85*	37*	30*	·	28*	2	42*	8	96*	96*	36*	CHOP inh conf=112*
Cc1nn(C)c(C)c1N1C(=O)c2cccc3c(N)ccc(c23)C1=O	1	·	34*	29*	29*	·	20	44*	15	19	3	44*	44*
COc1ccc(C(=O)N2CCN(c3ccccc3)CC2)cc1S(=O)(=O)NC1CC1	·	5	2	-2	·	2	·	·	·	·	·	·	·
CCc1nc2ccc(C(=O)N3CCN(C(=O)c4ccco4)CC3)cn2c1N(C)C(=O)C1CCCCC1	·	·	4	·	·	·	·	·	·	·	·	·	·
O=C(COC(=O)CC1CC2CCC1C2)Nc1ccccc1Cl (configuration not stated)	·	-1	-8	2	·	-1	·	·	·	·	·	·	·
N#CC(=C1C=C(Br)C(=NO)C=C1Cl)c1ccc(Cl)cc1	·	·	9	-1	·	·	·	·	·	·	·	·	·
Clc1ccc(-c2nc3cnccn3c2NC2CCCC2)cc1	33	0	25*	24*	32*	0	10	22	15	15	-1	34*	34*
CCS(=O)(=O)c1c([N+](=O)[O-])ncn1C	-39	2	1	-6	5	-4	·	·	·	·	·	·	·
O=C1NC[C@H](CCCCN2C[C@H](Cc3ccccc3)N(CCC3CCCCC3)C(=O)C2=O)N(CCc2ccccc2)C1=O	·	·	2	·	·	·	·	·	·	·	·	·	·
NC(Cc1ccc(Cl)cc1)c1csc(Nc2cc(NCCCO)ncn2)n1 (configuration not stated)	·	·	0	·	·	·	·	·	·	·	·	·	·
CCc1ccc2c(c1)C1(NN=C(c3cccc4ccccc34)S1)C(=O)N2 (configuration not stated)	104*	95*	30*	27*	31*	7	3	28*	·	·	·	4	8	CHOP inh conf=63
CCc1nc2c(OCC(=O)c3ccc(Cl)cc3Cl)cccn2c1N(C)C(=O)COc1ccccc1	·	·	-1	·	·	·	·	·	·	·	·	·	·
Cc1[nH]c2ccccc2c1/C=C/C(=O)c1ccccc1	0	12	44*	40*	27*	0	27*	49*	21	22	1	43*	49*
COc1cc2c3nnc(-c4ccc(F)cc4)c-3cn(Cc3ccc(C)cc3)c2cc1OC	49	35	51*	27*	48*	25	26*	81*	59*	61*	8	84*	86*
COC(=O)c1c(C)[nH]c(O)c1C=Nc1ccc(C(C)C)cc1	26	8	-2	13	-8	2	·	·	·	·	·	·	·
Cc1nc2cc(NC(=O)C3(C)CCCN(C(C)C)C3)ccc2o1 (configuration not stated)	·	·	-9	·	·	·	·	·	·	·	·	·	·
CCN(CC)c1ccc2c(c1)oc(=O)c1c(Cl)cc(=O)oc12	108*	24	62*	50*	80*	-7	87*	109*	51*	74*	73*	89*	84*	CHOP inh conf=26
CNC(=O)NC(=O)C(C)OC(=O)c1c2c(nc3ccccc13)/C(=C/c1cccs1)CC2 (configuration not stated)	47	4	56*	51*	51*	2	55*	85*	51*	63*	11*	72*	81*
Cn1c(N)c(C(=O)COC(=O)CNS(=O)(=O)c2cccc(Cl)c2)c(=O)n(C)c1=O	-6	2	-14	-10	14	-3	·	·	·	·	·	·	·
